Source: ChEMBL document CHEMBL3603779, “Identification and Optimization of Benzimidazole Sulfonamides as Orally Bioavailable Sphingosine 1-Phosphate Receptor 1 Antagonists with in Vivo Activity” (J Med Chem, 2015)
Calls of active or inactive are those of the source. No cut-off for these calls is given here.

Legend:
[1] = Intrinsic clearance in human liver microsomes pre-incubated at 37 degC for 5 mins before NADPH addition by LCMS/MS method; assay type: ADME; conditions: read-out: CLH
[2] = target: Sphingosine 1-phosphate receptor 1 (Mus musculus) (UniProt O08530); assay: Antagonist activity against mouse S1P1 receptor expressed in human U2OS cells co-expressing GFP assessed as inhibition of S1P-induced receptor translocation; assay type: cell-based
Cytochrome P450 3A4 = Cytochrome P450 3A4 (Homo sapiens, UniProt P08684); assay: Induction of CYP3A4 activation in human hepatocytes at 0.2 to 20 uM incubated for 48 hrs using testosterone substrate; assay type: ADME, cell-based, Hepatocyte
Summary of the method: (§1)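 Primary human hepatocytes seeded on collagen and cultured in collagen-Matrigel sandwich. On day 3 they are treated for 48 h with DMSO, test compound at varying concentrations, or reference inducer (3-methylcholanthrene for CYP1A2, phenobarbital for CYP2B6, rifampicin for CYP3A4/5). Probe substrates are then added (phenacetin, bupropion, testosterone) and marker metabolites quantified (acetaminophen, hydroxybupropion, 6-β-hydroxytestosterone).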

[3] = Clearance in Han Wistar rat at 2 to 4 mg/kg, iv by LC-MS/MS method; assay type: ADME, organism-based; conditions: in vivo
Cytochrome P450 3A5 [4] = target: T1, Cytochrome P450 3A5 (Homo sapiens, UniProt P20815); assay: Induction of CYP3A5 activation in human hepatocytes at 2 uM incubated for 48 hrs using testosterone substrate; assay type: ADME, cell-based, Hepatocyte; summary of the method: as §1
Cytochrome P450 3A5 [5] = target: T1, Cytochrome P450 3A5; assay: Induction of CYP3A5 activation in human hepatocytes at 0.2 to 20 uM incubated for 48 hrs using testosterone substrate; assay type: ADME, cell-based, Hepatocyte; summary of the method: as §1
[6] = Oral bioavailability in Han Wistar rat at 5 to 10 mg/kg by LC-MS/MS method; assay type: ADME, organism-based; conditions: in vivo
Cytochrome P450 1A2 = target: T2, Cytochrome P450 1A2 (Homo sapiens, UniProt P05177); assay: Induction of CYP1A2 activation in human hepatocytes at 0.2 to 20 uM incubated for 48 hrs using phenacetin substrate; assay type: ADME, cell-based, Hepatocyte; summary of the method: as §1
T2 sequence (P05177 whole entry): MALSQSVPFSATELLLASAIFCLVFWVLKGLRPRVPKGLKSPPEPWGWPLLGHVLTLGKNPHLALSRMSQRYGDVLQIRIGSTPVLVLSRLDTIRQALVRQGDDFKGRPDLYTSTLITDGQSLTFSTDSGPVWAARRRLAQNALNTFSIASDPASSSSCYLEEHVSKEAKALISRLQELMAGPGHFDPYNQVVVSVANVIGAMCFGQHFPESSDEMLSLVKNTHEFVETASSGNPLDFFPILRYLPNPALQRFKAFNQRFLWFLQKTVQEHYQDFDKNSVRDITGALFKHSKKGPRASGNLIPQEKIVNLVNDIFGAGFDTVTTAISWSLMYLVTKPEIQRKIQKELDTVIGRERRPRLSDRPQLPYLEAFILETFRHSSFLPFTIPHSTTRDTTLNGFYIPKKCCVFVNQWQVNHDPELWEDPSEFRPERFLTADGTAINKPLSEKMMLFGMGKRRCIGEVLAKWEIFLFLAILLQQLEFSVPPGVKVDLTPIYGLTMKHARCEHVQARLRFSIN

[7] = target: Sphingosine 1-phosphate receptor 1 (Homo sapiens, UniProt P21453); assay: Antagonist activity against human S1P1 receptor expressed in human U2OS cells co-expressing GFP assessed as inhibition of S1P-induced receptor translocation; assay type: cell-based
Summary of the method: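 Cellular S1P1 translocation (internalization) assay with antagonist; EC50 reported as mean of at least three separate determinations ± standard deviation.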

Cytochrome P450 2B6 = target: T3, Cytochrome P450 2B6 (Homo sapiens, UniProt P20813); assay: Induction of CYP2B6 activation in human hepatocytes at 0.2 to 20 uM incubated for 48 hrs using bupropion substrate; assay type: ADME, cell-based, Hepatocyte; summary of the method: as §1
T3 sequence (P20813 whole entry): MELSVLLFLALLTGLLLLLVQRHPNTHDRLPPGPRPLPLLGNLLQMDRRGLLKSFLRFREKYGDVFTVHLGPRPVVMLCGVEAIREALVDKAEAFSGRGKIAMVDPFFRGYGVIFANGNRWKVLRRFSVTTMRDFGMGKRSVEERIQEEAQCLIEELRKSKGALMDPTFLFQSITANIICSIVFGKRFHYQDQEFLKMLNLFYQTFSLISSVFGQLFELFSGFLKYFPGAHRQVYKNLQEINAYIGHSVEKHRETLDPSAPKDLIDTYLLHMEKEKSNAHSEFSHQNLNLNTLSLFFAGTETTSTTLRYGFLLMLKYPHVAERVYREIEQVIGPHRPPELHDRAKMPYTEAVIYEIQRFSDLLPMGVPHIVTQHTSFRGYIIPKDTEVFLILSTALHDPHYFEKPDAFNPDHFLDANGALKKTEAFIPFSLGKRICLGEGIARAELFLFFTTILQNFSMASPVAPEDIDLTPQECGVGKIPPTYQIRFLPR

T1 sequence (P20815 whole entry): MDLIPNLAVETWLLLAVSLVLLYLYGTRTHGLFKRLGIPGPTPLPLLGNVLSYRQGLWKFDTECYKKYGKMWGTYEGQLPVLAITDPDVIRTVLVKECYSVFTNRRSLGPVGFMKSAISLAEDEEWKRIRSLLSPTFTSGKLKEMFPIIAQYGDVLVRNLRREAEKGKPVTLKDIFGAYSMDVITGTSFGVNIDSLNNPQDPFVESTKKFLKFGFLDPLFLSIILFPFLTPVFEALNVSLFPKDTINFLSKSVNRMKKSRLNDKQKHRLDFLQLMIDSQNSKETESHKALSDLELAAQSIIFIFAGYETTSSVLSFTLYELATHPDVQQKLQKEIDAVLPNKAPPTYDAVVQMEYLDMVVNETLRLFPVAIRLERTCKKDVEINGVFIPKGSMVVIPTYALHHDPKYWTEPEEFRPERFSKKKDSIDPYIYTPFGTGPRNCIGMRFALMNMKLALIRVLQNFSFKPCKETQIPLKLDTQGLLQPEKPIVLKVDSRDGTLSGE
Sphingosine 1-phosphate receptor 1, sequence (P21453 whole entry): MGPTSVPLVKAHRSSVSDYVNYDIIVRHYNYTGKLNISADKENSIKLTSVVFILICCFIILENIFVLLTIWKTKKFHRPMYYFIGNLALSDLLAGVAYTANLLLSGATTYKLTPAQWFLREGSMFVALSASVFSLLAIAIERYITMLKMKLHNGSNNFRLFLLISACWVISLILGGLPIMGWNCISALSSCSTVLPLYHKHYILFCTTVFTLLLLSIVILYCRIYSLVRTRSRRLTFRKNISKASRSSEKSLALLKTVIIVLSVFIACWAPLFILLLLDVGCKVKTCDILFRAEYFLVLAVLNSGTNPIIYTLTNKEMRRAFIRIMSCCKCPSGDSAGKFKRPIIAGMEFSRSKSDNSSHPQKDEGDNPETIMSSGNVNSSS
Cytochrome P450 3A4, sequence (P08684 whole entry): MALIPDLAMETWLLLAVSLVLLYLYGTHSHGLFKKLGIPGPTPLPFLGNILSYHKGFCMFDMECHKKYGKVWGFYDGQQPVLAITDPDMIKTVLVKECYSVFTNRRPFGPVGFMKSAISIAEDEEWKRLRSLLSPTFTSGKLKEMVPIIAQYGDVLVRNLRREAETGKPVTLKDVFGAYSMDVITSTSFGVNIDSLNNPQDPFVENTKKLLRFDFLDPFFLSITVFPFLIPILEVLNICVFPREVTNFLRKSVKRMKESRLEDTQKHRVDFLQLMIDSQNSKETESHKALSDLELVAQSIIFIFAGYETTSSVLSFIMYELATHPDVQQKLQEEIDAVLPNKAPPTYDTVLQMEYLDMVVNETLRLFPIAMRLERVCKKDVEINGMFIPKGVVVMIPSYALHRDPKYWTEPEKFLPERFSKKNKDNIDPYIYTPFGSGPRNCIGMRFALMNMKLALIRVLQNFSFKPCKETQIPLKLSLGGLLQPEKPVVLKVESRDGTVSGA
Sphingosine 1-phosphate receptor 1 (Mus musculus), sequence (O08530 whole entry): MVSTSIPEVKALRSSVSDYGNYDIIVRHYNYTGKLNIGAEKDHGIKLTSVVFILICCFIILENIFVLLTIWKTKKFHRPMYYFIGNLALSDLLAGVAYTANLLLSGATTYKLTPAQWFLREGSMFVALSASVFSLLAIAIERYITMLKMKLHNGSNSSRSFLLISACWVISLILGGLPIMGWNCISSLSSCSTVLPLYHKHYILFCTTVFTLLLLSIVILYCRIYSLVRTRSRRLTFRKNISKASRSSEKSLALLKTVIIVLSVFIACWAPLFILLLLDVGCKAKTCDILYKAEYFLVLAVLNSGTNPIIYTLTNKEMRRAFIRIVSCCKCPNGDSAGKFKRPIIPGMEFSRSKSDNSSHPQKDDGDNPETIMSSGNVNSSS

For `CCn1c([C@@H](C)NS(=O)(=O)c2ccc(Cl)cc2)nc2ccc(C(F)(F)F)cc21`, the microsomal CLint [1] was greater than 100 µL/min/mg, the inhibition [2] was “Active” and the Activity (Cytochrome P450 3A4) was “Dose-dependent effect”. The clearance [3] was 33 mL/min/kg, the Activity (Cytochrome P450 3A5 [4]) was “Active” and the Activity (Cytochrome P450 3A5 [5]) was “Dose-dependent effect”. The bioavailability [6] was 43%, the Activity (Cytochrome P450 1A2) was “Not Active” and the EC50 [7] was 5 nM. The Activity (Cytochrome P450 2B6) was “Not Active”.
